Data published in the EternaBench riboswitch data.

Tested on: MS2 coat protein
Test: apparent Kd, MS2 coat protein; higher = weaker binding; RNA-MaP array; FMN 200 µM where present
Method in brief: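 The titrant was SNAP-549-labelled MS2 coat protein, run from 0.7 or 1.5 nM in doubling steps to 3 µM. It was applied to designs transcribed by stalled E. coli RNA polymerase on Illumina sequencing-chip clusters, without ligand first and then with constant ligand, in 100 mM Tris-HCl pH 7.5, 80 mM KCl, 4 mM MgCl2, BSA, DTT, yeast tRNA and Tween-20. The apparent Kd is the median of filtered per-cluster binding-curve fits, with green signal normalised to red-channel RNA signal and control-cluster median Fmax.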

[1] = designed as: OFF switch for flavin mononucleotide, no ligand
[2] = ligand present: flavin mononucleotide, designed as: OFF switch for flavin mononucleotide
[3] = designed as: ON switch for flavin mononucleotide, no ligand
[4] = ligand present: flavin mononucleotide, designed as: ON switch for flavin mononucleotide

Sequence | apparent Kd [1] [nM] | apparent Kd [2] [nM] | apparent Kd [3] [nM] | apparent Kd [4] [nM]
GAGCACUGAUAAUAAUGUAGAAAUACAUGAGGAUCACCCAUGUAGGAUAUCGUCAGGAAUACUGACGAGAAGGACAUACAGUGC | 15.7 | 25.5 |  | 
AUAUCAUACCAAGGAUAUUUAAGAUUUGUGUAGACAUGAGGAUCACCCAUGUGGCGUUAGUCACGGGAGAAGGUGGUAUGAUAU |  |  | 978 | 205
UGAGCAAGAGGAUAUACAAGGCGUGCGUGAGCACGAGGUUUACAUGAGGAUCACCCAUGUAGAAGGCUUGUUCU | 16.3 | 34.4 |  | 
AUAAUACAUGAGGAUCACCCAUGUAAUUUAACUUGUAAGAUCAAGGAUAUCAGCUCGAUUAGAGCUGAGAAGGUGAUCACAUGU |  |  | 154 | 229
AGUAAGAUGCAGAAGGUGUCAGCGAGAGCUGUACAUGAGGAUCACCCAUGUUGUCGGUGACGACACAAGGAUAUGCAUCUUACA |  |  | 24.7 | 6.28
CCGAAUUAGUAGGAUAUAGGAGUCGAUAGACACCUAGAAGGACUAACAUGAGGAUCACCCAUGUGUCCUAUCGG | 14.6 | 31.5 |  | 
AAGAAACAUGAGGAUCACCCAUGUGAGGAUAUGAAAAAGAAAAGAAAAGAAAGAAGGUUCAGAAGGCACAAAGG | 32.8 | 64.8 |  | 
CAUCCGAAUGAGAAGGGUCACAUGAGGAUCACCCAUGUGACCUCAUCGAUGACAGGAUAUCAUGGGUGGCAGUGUAAAGUUGGC | 6.6 | 7.04 |  | 
UGUUGUAUUACAGGAUAUCUAUUAUUUUAAUUUAGAGAAGGGUAUUCACAUGAGGAUCACCCAUGUAUAUACGAGGAAGUUGUG |  |  | 52.9 | 57.2
AUCAGCUCGUCAGGAUAUACAUCACUGCUUCGGCAGUGUAUCUUAACAACAUGAGGAUCACCCAUGUAGAAGGGACGAGCUGAU | 17.6 | 24.5 |  | 
GUCGGGAUUACAUGAGGAUCACCCAUGUCAGAACGGGCAGUUAGAAGGUGCCAUUAGGGAGAGGGUAAGGAUAUAAUUUUUGGC |  |  | 12 | 10.4
UUUAUAUUCAGAGGAUAUUAAUGUAGUAUAACAUAAGAAGGCUGUUUGUUUUGUAAAGUAAUUCUACAUGAGGAUCACCCAUGU |  |  | 21.4 | 16.2
GCCAAGUCAGGAUAUACAUGAGGAUCACCCAUGUAGGACGCUAUUUUGAUCUUGGUAGGUAGAAGGGACAUGGG | 24.2 | 21.2 |  | 
UUUGAAUUGCAAGGAUAUCUUAUUUAGAUUUUAAGAGAAGGUGCUUUACAGUUACAUGAGGAUCACCCAUGUCUUUCUUUUUAU |  |  | 24.8 | 20
AUCAGCUCGUCAGGAUAUAUGUCACUGCGUCAGCAGUGUGGUAAGAUCACAUGAGGAUCACCCAUGUAGAAGGGACGAGCUGAU | 30.7 | 78.8 |  | 
GUGUACAGAGGAUAUACUUGAAUCUAGCGAAGCUAGGUUCGACAUGAGGAUCACCCAUGUAGAAGGCUGUACAC | 12.7 | 17.4 |  | 
AACUCGUUAGGAUAUACCGCCAACGAUACCUCGUGAAACAUACAUGAGGAUCACCCAUGUAGAAGGAGCGAGCA | 16.9 | 23.3 |  | 
UAUGUCUUUGUGAGGAUAUACUUUGUUUGGUCGUAGUAGAAGGCACAUGAGGAUCACCCAUGUAGAUUUUUGGU | 23.1 | 36.1 |  | 
CCAUGACAAAGUCAUGGAUUACGAACAUGAGGAUCACCCAUGUAGGAUAUGCUACUCAAAGAGUAGCAGAAGGACAUGUGUCUU | 32.9 | 165 |  | 
ACCUCACAUGAGGAUCACCCAUGUCAGGAUAUCUGAUGUAGUCGCGUUCCCGACGCUAAGAGAAGGGACGUUGA | 40.4 | 35.1 |  | 
UUUAGUUCAGGAUAUGUAGAUUUUAACAUGAGGAUCACCCAUGUAGAUCCUGAAUUAACUACAGAAGGGAACAUUA | 21.3 | 75.4 |  | 
GGAUAGGACAGAGGAUAUACGUGCUAGAGGUACUAGCAAAAUUUCCUCACAUGAGGAUCACCCAUGUAGAAGGCUGUCCUAUCG | 17 | 461 |  | 
UAACGACACGCAGGAUAUCUAACAUGAGGAUCACCCAUGUCAGAUGACAGGGUCGCUUUACUGGCAGAGAAGGGCGAUCGAUAC | 7.44 | 11.2 |  | 
UCGGCGCGAGGAUAUGCGGCUGGUGCUUCGGGCUCUGGCGUACAUGAGGAUCACCCAUGUAGAAGGCGCGCCGC | 13.1 | 14.3 |  | 
GGUACUCAAAGAGUACAAGGACGAACAUGAGGAUCACCCAUGUAGGAUAUGCUACUCAAAGAGUAGCAGAAGGACAUGUGCAGC | 25.6 | 73 |  | 
UAUUUUAACUAAGGAUAUCUGUAUUAUGUAGAAACAUGAGGAUCACCCAUGUUCUUGAUAUUAUAGGAGAAGGUAGAUGAAUAA |  |  | 6.6 | 5.72
UUUUCGGCAGGAUAUACAUGAGGAUCACCCAUGUAAAUUUUUCGUUUAACUUGAAUGUGUAGAAGGGCCAUUUU | 23.3 | 23.6 |  | 
AUCAGCUCGUCAGGAUAUACGUCACUGCGUCAGCAGUGUGGUAAGAUCACAUGAGGAUCACCCAUGUAGAAGGGACGAGGUGAU | 14.9 | 265 |  | 

Sequence | apparent Kd [1] [nM] | apparent Kd [2] [nM] | apparent Kd [3] [nM] | apparent Kd [4] [nM]
GAAUUAUUACAGAAGGUGUUUUACAUGAGGAUCACCCAUGUUUUAUUGUUUAAAUUUGUUAUUUACAAGGAUAUGUUCUAUUCU |  |  | 27 | 21.9
AGUAACAGAGGAUAUACUGUUUUAUGUAUUUAUUAUUUUAAACAUGAGGAUCACCCAUGUAGAAGGCUGAAUAA | 20.6 | 20.3 |  | 
CUGGAUCACGCAGGAUAUUACAUGAGGAUCACCCAUGUCAGGACUGCAAUAUCGUCUCCUCGGUGUGAGAAGGGCGGAAUCAUU | 15 | 27 |  | 
UAAUUUUGUCAAGGAUAUGUAAUAUAGAUUUGUAAACAUGAGGAUCACCCAUGUAUAUGGUGGGAACAGAAGGUGAAUGGAGAA | 196 | 171 |  | 
UUUAUACAUGAGGAUCACCCAUGUGAGGAUAUGCUUUAUUAUUAUUAUUAUUAUUAUUGCAGAAGGCACGUUAU | 39.3 | 54.8 |  | 
CUGAGGAAGAGAGAGGAUAUCCAAAGGAAAACAUGAGGAUCACCCAUGUAAAAGGUAGGAAAUUGGGAGAAGGCUCAAGAGAGAG |  |  | 43.6 | 38.5
AAGAACAUUGACAUGAGGAUCACCCAUGUUGCAGCUAGCUACAGAAGGCACGCGGUACCAAAGGGUGAGGAUAUGUAGGGCCAU |  |  | 93.4 | 17.2
UGUGUGUGGCAGGAUAUGCCGGUCGUAGGACGGGUAGAAGGGUCUACAUGAGGAUCACCCAUGUGGCCGGUUGG | 19.2 | 18.5 |  | 
AUAUUGUGAGGAUAUGAACUUUGUAUCGAAAGAUACUAAGUUCAGAAGGCACAUGAGGAUCACCCAUGUUUCUC | 82.2 | 1130 |  | 
GUAGCUAUUAAAGGAUAUUCAUACCGGAAACGGACAUGAGGAUCACCCAUGUGGCGAAAGCCUUGGGAGAAGGUUAUUAGCUAC |  |  | 378 | 15.6
GUCAGCUCGUGAGGAUAUACAACACUGAUUCGGCAGUGUAUUAAGAUCACAUGAGGAUCACCCAUGUAGAAGGCACGAGCUGAU | 17.2 | 275 |  | 
GAGAAGUCAGGAUAUCCAUGGCGGCACUUGCGUGGUGGCGUGGAGAAGGGACAUGAGGAUCACCCAUGUAAAGU | 49.8 | 39.1 |  | 
GUAUAUAUUACAUGAGGAUCACCCAUGUCAGAACGGGUAAUCAGAAGGUAUUAUUAGAGAAAGAGUAAGGAUAUGAUUAUAUAC |  |  | 622 | 181
UACAAUCUAUCUGAGGAUAUCAUGAAAAAAACAUGAGGAUCACCCAUGUGCAGGAAAACUGCAUAUGAGAAGGCAGAUAGAUUGG |  |  | 736 | 28.9
UCAUACGAUGAGGAUAUCUCCGUUAAAGUAUGUAGAGAAGGCGUUACAUGAGGAUCACCCAUGUUUGUGGGCAG | 304 | 385 |  | 
GUAUCUUAUGAGAAGGCGAUCAUGAAACAUGAUCGAGGAUAUCAUGAAAACAUGAGGAUCACCCAUGUAUGGGUAUUAUGGUAC |  |  | 63.5 | 43.7
CCUAUGUGAGGAUAUGUCUGGUCUUCUUUUAUUUUUUACAGACAGAAGGCACAUGAGGAUCACCCAUGUCAGAC | 23.2 | 64.7 |  | 
GCGUAAUAGGUGUAGCUAGUCGUACAAGAAGGGUGGUGAACAUGAGGAUCACCCAUGUGGUCAAUACAGGAUAUUGUUAUACGC |  |  | 832 | 112
UUUAUGUGAGGAUAUCAGUAGUAAAAAAAUAAAAUUACUACUGAGAAGGCACAUGAGGAUCACCCAUGUGCUUC | 19.5 | 15.1 |  | 
AGAAAAGCAGGAUAUAUCCGGGAUAACAUGAGGAUCACCCAUGUGACCGCUUGAUAUCCUAUAGAAGGGCUUAAGA | 24.4 | 51.2 |  | 
GGAGAUACAUGAGGAUCACCCAUGUAGGAUAUCGGGCCCAUAUAUGGCGAAAGCCAUAUAUGGGCCGAGAAGGGCGUACACACC | 7.63 | 7.45 |  | 
CUAAUGUGAGGAUAUGGUGUUGAUCGCAGGAAGGAGAUUCUCCAGAAGGCACAUGAGGAUCACCCAUGUAGUGA | 103 | 51.1 |  | 
AAUCAGUCAGGAUAUCGUUAAUUUAAUUGUUUGUUUUAGUUCGAGAAGGGACAUGAGGAUCACCCAUGUACUCA | 23.1 | 28.8 |  | 
AAUUAUUGAUGAGGAUAUUGUGGUGAAACACGACAAGAAGGCAUUAUACACAUGAGGAUCACCCAUGUGAGCCUGAUGCAUAUA | 16.6 | 22.2 |  | 
GGAUCGUAUGUCAGGAUAUACCACUGGAUACAGUGGUAGAAGGGACAUGAGGAUCACCCAUGUCUUAUCGAUCC | 13.2 | 18.3 |  | 
GUACUGUAGUGAGGAUAUACGAGAACGAUAGUUCGGCGAUCCAUAUAUACAUGAGGAUCACCCAUGUAGAAGGCACUUCAGUAC | 9.3 | 108 |  | 
AUGAGGUCAGGAUAUGCAUGGCGGGACUUGCGUCGUGGCGUGCAGAAGGGACAUGAGGAUCACCCAUGUGGAGA | 104 | 325 |  | 
